Source: ChEMBL document CHEMBL3797187, “Design, synthesis and biological evaluation of potent FAAH inhibitors” (Bioorg Med Chem Lett, 2016)

Tests used:
[1] = Cytotoxicity against human HT-29 cells assessed as growth inhibition at 10 uM after 72 hrs by MTS assay relative to control; format: cell-based; details: read-out: GI
In short: (§1)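 Test compounds at 10 µM on human colorectal adenocarcinoma HT29 and human embryonic kidney HEK293 cells. Cell proliferation scored colorimetrically by MTS tetrazolium reduction to formazan (NADPH-dependent oxidoreductase activity as viable-cell readout). Reported as % inhibition at 10 µM.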

[2] = Cytotoxicity against human HEK293 cells assessed as growth inhibition at 10 uM after 72 hrs by MTS assay relative to control; format: cell-based; details: read-out: GI; in short: as §1
[3] = biological target: T1, Fatty-acid amide hydrolase 1 (Homo sapiens) (UniProt O00519); test: Inhibition of human recombinant FAAH expressed in sf21 cells using AMC-AA as substrate at 10 uM preincubated for 15 mins followed by substrate addition measured after 2 hrs by spectrophotometric analysis relative to control
T1 sequence (whole entry): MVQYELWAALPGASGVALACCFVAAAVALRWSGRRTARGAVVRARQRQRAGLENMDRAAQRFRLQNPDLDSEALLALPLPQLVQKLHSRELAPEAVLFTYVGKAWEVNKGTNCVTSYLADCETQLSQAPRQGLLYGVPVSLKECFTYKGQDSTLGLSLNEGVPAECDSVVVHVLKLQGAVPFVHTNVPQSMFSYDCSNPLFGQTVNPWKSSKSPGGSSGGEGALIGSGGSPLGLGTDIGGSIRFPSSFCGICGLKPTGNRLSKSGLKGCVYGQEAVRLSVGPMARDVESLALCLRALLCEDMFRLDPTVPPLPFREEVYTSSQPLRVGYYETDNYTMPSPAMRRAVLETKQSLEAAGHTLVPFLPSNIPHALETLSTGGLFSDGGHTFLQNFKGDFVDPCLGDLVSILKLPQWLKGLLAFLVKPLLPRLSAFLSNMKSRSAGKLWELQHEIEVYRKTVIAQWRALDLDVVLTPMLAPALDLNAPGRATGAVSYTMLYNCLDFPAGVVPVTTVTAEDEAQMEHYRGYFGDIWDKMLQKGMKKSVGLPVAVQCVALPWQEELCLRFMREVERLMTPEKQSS
In short: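 Human recombinant FAAH expressed in SF21 cells, 4 U/mL, preincubated 15 min with compound at 37 °C in Tris buffer pH 9. Hydrolysis of the fluorogenic substrate AMC-arachidonamide then measured. Single-point screen at 10 µM as % inhibition. IC50 from concentration-response, mean ± SEM of three experiments performed in duplicate.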

[4] = biological target: T2, Fatty-acid amide hydrolase 1 (Homo sapiens, UniProt O00519); test: Inhibition of human recombinant FAAH expressed in sf21 cells using AMC-AA as substrate preincubated for 15 mins followed by substrate addition measured after 2 hrs by spectrophotometric analysis
T2 sequence (O00519 whole entry): T1 sequence (whole entry)
In short: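 Human recombinant FAAH expressed in SF21 cells, 4 U/mL, preincubated 15 min with compound at 37 °C in Tris buffer pH 9. Hydrolysis of the fluorogenic substrate AMC-arachidonamide then measured. IC50 from concentration-response, mean ± SEM of three experiments performed in duplicate.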

[5] = biological target: T1, Fatty-acid amide hydrolase 1 (Homo sapiens); test: Potency index, ratio of 5-(4-Pentyloxy-phenyl)-isoxazole-3-carboxylic acid adamantan-1-ylamide IC50 to compound IC50 for human recombinant FAAH expressed in sf21 cells

CN1CCN(C(=O)c2cccc(-c3ccc(-c4cc(C(=O)NC56CC7CC(CC(C7)C5)C6)no4)cc3)c2)CC1
inhibition at 72 h, 10 µM [1]: 55% | inhibition at 72 h, 10 µM [2]: 47% | inhibition [3]: 44%

O=C(NC12CC3CC(CC(C3)C1)C2)c1cc(-c2ccc(-c3cccc(C(=O)N4CCOCC4)c3)cc2)on1
inhibition at 72 h, 10 µM [1]: 10% | inhibition at 72 h, 10 µM [2]: 54% | inhibition [3]: 49%

O=C(NC12CC3CC(CC(C3)C1)C2)c1cc(-c2ccc(-c3ccc(C(=O)N4CCOCC4)cc3)nc2)on1
inhibition at 72 h, 10 µM [1]: 0% | inhibition at 72 h, 10 µM [2]: 10% | inhibition [3]: 12%

CC(=O)c1ccc(-c2ccc(-c3cc(C(=O)NC45CC6CC(CC(C6)C4)C5)no3)cn2)cc1
inhibition at 72 h, 10 µM [1]: 0% | inhibition at 72 h, 10 µM [2]: 5% | inhibition [3]: 13%

CC(=O)c1cccc(-c2ccc(-c3cc(C(=O)NC45CC6CC(CC(C6)C4)C5)no3)cn2)c1
inhibition at 72 h, 10 µM [1]: 0% | inhibition at 72 h, 10 µM [2]: 18% | inhibition [3]: 22%

O=C(NC12CC3CC(CC(C3)C1)C2)c1cc(-c2ccc(-c3cnc4ccccc4c3)cc2)on1
inhibition at 72 h, 10 µM [1]: 0% | inhibition at 72 h, 10 µM [2]: 24% | inhibition [3]: 22%

O=C(NC12CC3CC(CC(C3)C1)C2)c1cc(-c2ccc(-c3ccccc3)nc2)on1
inhibition at 72 h, 10 µM [1]: 0% | inhibition at 72 h, 10 µM [2]: 14% | inhibition [3]: 23%

COc1cccc(-c2ccc(-c3cc(C(=O)NC45CC6CC(CC(C6)C4)C5)no3)cc2)c1
inhibition at 72 h, 10 µM [1]: 0% | IC50 [4]: 720 nM | inhibition at 72 h, 10 µM [2]: 20% | inhibition [3]: 58%

COc1ccc(-c2ccc(-c3cc(C(=O)NC45CC6CC(CC(C6)C4)C5)no3)cc2)cc1
inhibition at 72 h, 10 µM [1]: 0% | inhibition at 72 h, 10 µM [2]: 2% | inhibition [3]: 15%

O=C(NC12CC3CC(CC(C3)C1)C2)c1cc(-c2ccc(-c3ccc(C(=O)N4CCOCC4)cc3)cc2)on1
inhibition at 72 h, 10 µM [1]: 0% | inhibition at 72 h, 10 µM [2]: 23% | inhibition [3]: 24%

COc1ccccc1-c1ccc(-c2cc(C(=O)NC34CC5CC(CC(C5)C3)C4)no2)cc1
inhibition at 72 h, 10 µM [1]: 2% | inhibition at 72 h, 10 µM [2]: 25% | inhibition [3]: 47%

NC(=O)c1cccc(-c2ccc(-c3cc(C(=O)NC45CC6CC(CC(C6)C4)C5)no3)cc2)c1
inhibition at 72 h, 10 µM [1]: 0% | inhibition at 72 h, 10 µM [2]: 3% | inhibition [3]: 11%

O=C(NC12CC3CC(CC(C3)C1)C2)c1cc(-c2ccc(-c3ccco3)cc2)on1
inhibition at 72 h, 10 µM [1]: 0% | inhibition at 72 h, 10 µM [2]: 12% | inhibition [3]: 31%

CN1CCN(Cc2cccc(-c3ccc(-c4cc(C(=O)NC56CC7CC(CC(C7)C5)C6)no4)cc3)c2)CC1
inhibition at 72 h, 10 µM [1]: 97% | IC50 [4]: 1130 nM | inhibition at 72 h, 10 µM [2]: 93% | inhibition [3]: 63%

NC(=O)c1cccc(-c2ccc(-c3cc(C(=O)NC45CC6CC(CC(C6)C4)C5)no3)cn2)c1
inhibition at 72 h, 10 µM [1]: 14% | inhibition at 72 h, 10 µM [2]: 1% | inhibition [3]: 20%

CN1CCN(C(=O)c2ccc(-c3ccc(-c4cc(C(=O)NC56CC7CC(CC(C7)C5)C6)no4)cc3)cc2)CC1
inhibition at 72 h, 10 µM [1]: 24% | inhibition at 72 h, 10 µM [2]: 37% | inhibition [3]: 23%

O=C(NC12CC3CC(CC(C3)C1)C2)c1cc(-c2ccc(-c3cccc(CN4CCOCC4)c3)cc2)on1
inhibition at 72 h, 10 µM [1]: 0% | IC50 [4]: 830 nM | inhibition at 72 h, 10 µM [2]: 38% | inhibition [3]: 69%

CCCCCOc1ccc(-c2cc(C(=O)NC34CC5CC(CC(C5)C3)C4)no2)cc1
inhibition [3]: 79%

N#Cc1cccc(-c2ccc(-c3cc(C(=O)NC45CC6CC(CC(C6)C4)C5)no3)cc2)c1
inhibition at 72 h, 10 µM [1]: 0% | IC50 [4]: 240 nM | inhibition at 72 h, 10 µM [2]: 0% | Ratio IC50 [5]: 2 | inhibition [3]: 64%

COc1cc(-c2ccc(-c3cc(C(=O)NC45CC6CC(CC(C6)C4)C5)no3)cc2)cc(OC)c1OC
inhibition at 72 h, 10 µM [1]: 6% | inhibition at 72 h, 10 µM [2]: 32% | inhibition [3]: 42%

CC(=O)c1ccc(-c2ccc(-c3cc(C(=O)NC45CC6CC(CC(C6)C4)C5)no3)cc2)cc1
inhibition at 72 h, 10 µM [1]: 4% | inhibition at 72 h, 10 µM [2]: 5% | inhibition [3]: 18%

CN1CCN(Cc2ccc(-c3ccc(-c4cc(C(=O)NC56CC7CC(CC(C7)C5)C6)no4)cc3)cc2)CC1
inhibition at 72 h, 10 µM [1]: 90% | inhibition at 72 h, 10 µM [2]: 89% | inhibition [3]: 41%

O=C(NC12CC3CC(CC(C3)C1)C2)c1cc(-c2ccc(-c3ccc4c(c3)OCO4)cc2)on1
inhibition at 72 h, 10 µM [1]: 0% | inhibition at 72 h, 10 µM [2]: 9% | inhibition [3]: 18%

O=C(NC12CC3CC(CC(C3)C1)C2)c1cc(-c2ccc(-c3ccc(CN4CCOCC4)cc3)cc2)on1
inhibition at 72 h, 10 µM [1]: 0% | inhibition at 72 h, 10 µM [2]: 20% | inhibition [3]: 16%

CN1CCN(C(=O)c2ccc(-c3ccc(-c4cc(C(=O)NC56CC7CC(CC(C7)C5)C6)no4)cn3)cc2)CC1
inhibition at 72 h, 10 µM [1]: 0% | inhibition at 72 h, 10 µM [2]: 3% | inhibition [3]: 10%

O=C(NC12CC3CC(CC(C3)C1)C2)c1cc(-c2ccc(-c3ccncc3)nc2)on1
inhibition at 72 h, 10 µM [1]: 0% | inhibition at 72 h, 10 µM [2]: 1% | inhibition [3]: 23%

COc1ccc(-c2ccc(-c3cc(C(=O)NC45CC6CC(CC(C6)C4)C5)no3)cc2)cc1OC
inhibition at 72 h, 10 µM [1]: 7% | inhibition at 72 h, 10 µM [2]: 29% | inhibition [3]: 14%

O=C(NC12CC3CC(CC(C3)C1)C2)c1cc(-c2ccc(-c3ccncc3)cc2)on1
inhibition at 72 h, 10 µM [1]: 1% | inhibition at 72 h, 10 µM [2]: 9% | inhibition [3]: 17%

NC(=O)c1ccc(-c2ccc(-c3cc(C(=O)NC45CC6CC(CC(C6)C4)C5)no3)cc2)cc1
inhibition at 72 h, 10 µM [1]: 0% | inhibition at 72 h, 10 µM [2]: 4% | inhibition [3]: 10%

CC(=O)c1cccc(-c2ccc(-c3cc(C(=O)NC45CC6CC(CC(C6)C4)C5)no3)cc2)c1
inhibition at 72 h, 10 µM [1]: 1% | IC50 [4]: 590 nM | inhibition at 72 h, 10 µM [2]: 16% | inhibition [3]: 56%

NC(=O)c1cccc(-c2cccc(OC(=O)NC3CCCCC3)c2)c1 [URB-597]
inhibition at 72 h, 10 µM [1]: 0% | inhibition at 72 h, 10 µM [2]: 0% | inhibition [3]: 98%
